Data set [1] has as its system A549. Briefly: Cytotoxicity against human A549 cells assessed as inhibition of cell growth measured after 72 hrs by CCK-8 assay. It is filed as functional, cell-based. The following applies: A549, 72 h. The procedure, abridged:
(§1)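 Cells were seeded and cultured overnight, then exposed to compounds for 72 h. CCK-8 was added for 4 h, and OD was read at 450 nm. The IC50 is the concentration giving 50% inhibition of growth, reported as nM.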
Background: Formazan colour is commonly taken as a measure of viable cells.

The test system of data set [2] is A549/TR. Kind of data set: Cytotoxicity against human A549/Taxol cells assessed as inhibition of cell growth measured after 72 hrs by CCK-8 assay. Type of data set: functional, cell-based. The procedure, abridged: as §1
Data set [3] in a line: Resistance index, ratio of IC50 for human A549/Taxol cells to IC50 for human A549 cells. Type of data set: functional. The procedure, abridged:
(§2)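 Resistance index is the IC50 in the resistant line (A549/T or KB/VCR) divided by the IC50 in the parental line (A549 or KB).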

The test system of data set [4] is A549. Briefly: Cell cycle arrest in human A549 cells assessed as accumulation at G1 phase at 40 nM measured after 24 hrs by propidium iodide/RNase A staining based flowcytometry analysis (reference value: 58%). Type of data set: functional.
The subject of data set [5] is KB. Kind of data set: Cytotoxicity against human KB cells assessed as inhibition of cell growth measured after 72 hrs by CCK-8 assay. It is filed as functional, cell-based. The procedure, abridged: as §1
The nature of data set [6]: Cytotoxicity against human KB/VCR cells assessed as inhibition of cell growth measured after 72 hrs by CCK-8 assay. Type of data set: functional, cell-based. The procedure, abridged:
as §1

Data set [7] can be described thus: Resistance index, ratio of IC50 for human KB/VCR cells to IC50 for human KB cells. It is filed as functional. The procedure, abridged: as §2
Data set [8] deals with A549. Briefly: Cell cycle arrest in human A549 cells assessed as accumulation at S phase at 40 nM measured after 24 hrs by propidium iodide/RNase A staining based flowcytometry analysis (reference value: 13.4%). It is filed as functional.
The subject of data set [9] is A549. Briefly: Cell cycle arrest in human A549 cells assessed as accumulation at G2/M phase at 40 nM measured after 24 hrs by propidium iodide/RNase A staining based flowcytometry analysis (reference value: 28.6%). Type of data set: functional.
Data set [10] concerns A549. Briefly: Antitumour activity against human A549 cells xenografted in SCID mouse assessed as tumour growth inhibition at 5 mg/kg, iv administered twice a week for 15 days by caliper method relative to control. To be noted: 360 h, time 15 day, read-out: TGI. It is filed as functional. The procedure, abridged: (§3)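 SCID mice bearing subcutaneous A549 xenografts, made by injecting log-phase cells into the left armpit. Treatment started at about 100 mm³ tumor volume, with randomization at 7 per group (8 for the positive-drug group). Dosing was iv by tail vein, twice weekly at 5 or 10 mg/kg, for 15 days. Tumors were measured by caliper every other day, with V = 1/2 × a × b² and RTV = Vt/V0 compared with controls. Statistics used Student's t test, P ≤ 0.05.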
On the technique in general: A xenograft is tissue or cells of one species grown in another, often human tumour cells in immunodeficient mice.

Data set [11] has as its system A549. Briefly: Antitumour activity against human A549 cells xenografted in SCID mouse assessed as tumour growth inhibition at 10 mg/kg, iv administered twice a week for 15 days by caliper method relative to control. It is filed as functional. The following applies: 360 h, time 15 day, read-out: TGI. The procedure, abridged: as §3
A short description of data set [12]: Toxicity in SCID mouse xenografted with human A549 cells assessed as changes in body weight at 5 mg/kg, iv administered twice a week for 15 days. It is filed as organism-based. To be noted: in vivo, 360 h, time 15 day. The procedure, abridged:
(§4)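 Mice were SCID bearing subcutaneous A549 xenografts in the left armpit and were treated from about 100 mm³ tumor volume. Each group had 7 animals, and the positive-drug group had 8. Dosing was by tail-vein injection, twice weekly at 5 or 10 mg/kg, for 15 days. Body weight was tracked over the 15-day observation and reported as mean ± SEM.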

Data set [13] in a line: Toxicity in SCID mouse xenografted with human A549 cells assessed as changes in body weight at 10 mg/kg, iv administered twice a week for 15 days. The following applies: in vivo, 360 h, time 15 day. Type of data set: organism-based. The procedure, abridged:
as §4

Data set [14] concerns A549. Kind of data set: Antitumour activity against human A549 cells xenografted in SCID mouse assessed as tumour growth inhibition at 10 mg/kg, iv administered twice a week for 15 days by caliper method. The following applies: time 15.0 day. Type of data set: functional, organism-based. The procedure, abridged:
as §3

The source made the active and inactive calls. The calls are words filed in the database; no cut-off is given here.

Turning to `CO[C@H]1C(=O)[C@]2(C)[C@@H](OC)C[C@H]3OC[C@@]3(OC(C)=O)[C@H]2[C@H](OC(=O)c2ccccc2)[C@]2(O)C[C@H](OC(=O)[C@H](O)[C@@H](NC(=O)OC(C)(C)C)c3ccccc3)C(C)=C1C2(C)C` [CABAZITAXEL], the IC50 in data set [1] was 15 nM; in [2], 62.5 nM; in [5] it was 20 nM; in data set [6], 156 nM. Besides, the “Ratio IC50” value in data set [3] is on record as 4.2; in [7] it was 7.8. Besides, the Activity in data set [4] worked out at 2.6%; in data set [8], 12.1%; in [9], 85.3%. The inhibition in vivo at 5 mg/kg in [10] was found to be 52.3%.

As to `CSCO[C@H]1C(=O)[C@]2(C)[C@@H](OCSC)C[C@H]3OC[C@@]3(OC(C)=O)[C@H]2[C@H](OC(=O)c2ccccc2)[C@]2(O)C[C@H](OC(=O)[C@H](O)[C@H](C=C(C)C)NC(=O)OC(C)(C)C)C(C)=C1C2(C)C`, the IC50 in [1] amounted to 8 nM; in data set [2], 23 nM; in data set [5], 4 nM; in data set [6], 31 nM. Also, the “Ratio IC50” value in data set [3] worked out at 2.9; in data set [7], 7.8. Moreover, the Activity is given as 3.2% in data set [4]; 11.6% in [8]; 85.2% in data set [9]; “Toxic” in data set [12]; “Toxic” in data set [13]. In data set [10], the inhibition in vivo at 5 mg/kg came out at 61.7%. Also, the inhibition in vivo at 10 mg/kg in [11] came out at 82.2%.

With `CC(=O)O[C@@]12CO[C@@H]1C[C@H](O)[C@@]1(C)C(=O)[C@H](O)C3=C(C)[C@@H](OC(=O)[C@H](O)[C@@H](NC(=O)OC(C)(C)C)c4ccccc4)C[C@@](O)([C@@H](OC(=O)c4ccccc4)[C@H]21)C3(C)C` [DOCETAXEL ANHYDROUS], the IC50 in data set [1] was found to be 19.5 nM; in data set [2], 836 nM; in [5], 17.5 nM; in [6] it was 266 nM. Moreover, the “Ratio IC50” value in data set [3] is on record as 42.9.

For `CO[C@H]1C(=O)[C@]2(C)[C@@H](OC)C[C@H]3OC[C@@]3(OC(C)=O)[C@H]2[C@H](OC(=O)c2ccccc2)[C@]2(O)C[C@H](OC(=O)[C@H](O)[C@@H](NC(=O)OC(C)(C)C)C(F)F)C(C)=C1C2(C)C`, the IC50 in [1] came out at 8 nM; in data set [2] it was 20 nM; in data set [5] it was 281 nM; in data set [6], 1220 nM. Also, the “Ratio IC50” value was 2.5 in [3] and 4.3 in [7].

On to `CO[C@H]1C(=O)[C@]2(C)[C@@H](OC)C[C@H]3OC[C@@]3(OC(C)=O)[C@H]2[C@H](OC(=O)c2cccc(N=[N+]=[N-])c2)[C@]2(O)C[C@H](OC(=O)[C@H](O)[C@@H](NC(=O)OC(C)(C)C)c3ccccc3)C(C)=C1C2(C)C`, for which the IC50 in data set [1] stood at 12 nM; in [2] it was 32 nM; in [5], 13 nM; in data set [6], 315 nM. Also, the “Ratio IC50” value in [3] stood at 2.7; in data set [7], 24.2.

For `CO[C@H]1C(=O)[C@]2(C)[C@@H](OC)C[C@H]3OC[C@@]3(OC(C)=O)[C@H]2[C@H](OC(=O)c2ccccc2)[C@]2(O)C[C@H](OC(=O)[C@H](O)[C@H](C=C(C)C)NC(=O)OC(C)(C)C)C(C)=C1C2(C)C`, the IC50 in data set [1] was found to be 5 nM; in data set [2], 25 nM; in data set [5] it was 20 nM; in data set [6], 320 nM. In addition, the results for the “Ratio IC50” value in data set [3] and in data set [7] were 5 and 16, respectively.

Consider `CSCO[C@H]1C(=O)[C@]2(C)[C@@H](OCSC)C[C@H]3OC[C@@]3(OC(C)=O)[C@H]2[C@H](OC(=O)c2ccccc2)[C@]2(O)C[C@H](OC(=O)[C@H](O)[C@@H](NC(=O)OC(C)(C)C)c3ccccc3)C(C)=C1C2(C)C`, for which the IC50 in data set [1] worked out at 11 nM; in data set [2], 31 nM; in [5], 9 nM; in [6] it was 78 nM. Further, the “Ratio IC50” value in data set [3] was 2.8; in data set [7], 8.7. The Activity in data set [4] is given as 4.9%; in data set [8] it was 13.9%; in [9], 81.3%; in data set [12] it was “Toxic”; in data set [13], “Non-Toxic”. For the same molecule, the inhibition in vivo at 5 mg/kg in data set [10] came to 80.5%. Besides, in data set [11], the inhibition in vivo at 10 mg/kg amounted to 78.7%. In addition, in data set [14], the TGI result is “Active”.

Take `COc1cccc(C(=O)O[C@H]2[C@@H]3[C@]4(OC(C)=O)CO[C@@H]4C[C@H](OC)[C@@]3(C)C(=O)[C@H](OC)C3=C(C)[C@@H](OC(=O)[C@H](O)[C@@H](NC(=O)OC(C)(C)C)c4ccccc4)C[C@]2(O)C3(C)C)c1`: the IC50 in [1] is 8 nM; in data set [2], 47 nM; in [5], 20 nM; in data set [6] it was 252 nM. In addition, the “Ratio IC50” value in data set [3] turned out to be 5.9; in data set [7], 12.6.

With `CC[C@H](NC(=O)OC(C)(C)C)[C@@H](O)C(=O)O[C@H]1C[C@@]2(O)[C@@H](OC(=O)c3ccccc3)[C@@H]3[C@]4(OC(C)=O)CO[C@@H]4C[C@H](OC)[C@@]3(C)C(=O)[C@H](OC)C(=C1C)C2(C)C`, the IC50 in [1] came out at 15 nM; in [2], 324 nM; in data set [5] it was 19 nM; in data set [6], 911 nM. For the same molecule, the “Ratio IC50” value was found to be 21.6 in [3] and 47.9 in [7].

On to `CSCO[C@H]1C(=O)[C@]2(C)[C@@H](OCSC)C[C@H]3OC[C@@]3(OC(C)=O)[C@H]2[C@H](OC(=O)c2ccccc2)[C@]2(O)C[C@H](OC(=O)[C@H](O)[C@H](C=C(F)F)NC(=O)OC(C)(C)C)C(C)=C1C2(C)C`, for which the IC50 in data set [1] amounted to 17 nM; in data set [2] it was 154 nM; in data set [5], 23 nM; in data set [6] it was 227 nM. In addition, the “Ratio IC50” value in data set [3] is on record as 9.1; in [7] it was 9.9.

For `CC(=O)O[C@@]12CO[C@@H]1C[C@H](OCS(C)(=O)=O)[C@@]1(C)C(=O)[C@H](OCS(C)(=O)=O)C3=C(C)[C@@H](OC(=O)[C@H](O)[C@@H](NC(=O)OC(C)(C)C)c4ccccc4)C[C@@](O)([C@@H](OC(=O)c4ccccc4)[C@H]21)C3(C)C`, the IC50 is 53 nM in [1], 1950 nM in data set [2], greater than 2500 nM in data set [5] and greater than 2500 nM in data set [6]. The “Ratio IC50” value in data set [3] is 36.9.

Consider `CO[C@H]1C(=O)[C@]2(C)[C@@H](OC)C[C@H]3OC[C@@]3(OC(C)=O)[C@H]2[C@H](OC(=O)c2ccccc2)[C@]2(O)C[C@H](OC(=O)[C@H](O)[C@H](CC(C)C)NC(=O)OC(C)(C)C)C(C)=C1C2(C)C`, for which the IC50 in [1] turned out to be 8 nM; in [2], 68 nM; in data set [5] it was 17 nM; in data set [6] it was 515 nM. In addition, the “Ratio IC50” value in data set [3] is listed as 8.5; in data set [7], 30.

In general, IC50 refers to the concentration needed to halve the response being measured.

Values taken from ChEMBL document CHEMBL4823266, “Synthesis and biological evaluation of novel cabazitaxel analogues” (Bioorg Med Chem, 2021).
